The subject of series [1] is MCF7. Put plainly: Antiproliferative activity against human MCF7 cells assessed as inhibition of cell growth after 72 hrs by MTT assay. Conditions: MCF7, 72 h. The series is classed as functional, cell-based. A digest of the protocol:
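MCF-7 cells in MEM with 10% FBS, 2 mM L-glutamine, penicillin/streptomycin and 1% non-essential amino acids. Seeded at 2.5 × 10⁴ cells/mL, grown 24 h at 37 °C, then dosed from ethanol stocks over 1 nM–100 µM for 72 h; vehicle was ethanol 1% v/v. Read-out was MTT at 1 mg/mL for 2 h, solubilised in DMSO, absorbance relative to control as 100% viability. Triplicate; mean ± S.E.M of at least three experiments.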

A short description of series [2]: Aqueous solubility of the compound after 24 hrs by HPLC analysis. The series is classed as physicochemical. To be noted: aqueous medium. An outline of the steps:
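Compound was shaken in water at 300 shakes/min for 24 h, then filtered. The filtrate was quantified by HPLC on a C18 column with acetonitrile/water 70:30 at 1 mL/min, detection at 254 nm. The value is the maximum of n = 3.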

Series [3] is described as follows: Half life in human plasma at pH 4 to 9. The series is classed as ADME, cell-free.
Series [4] is described as follows: Solubility in human plasma. The series is classed as ADME, cell-free.
A short description of series [5]: Inhibition of bovine brain tubulin polymerization measured every 30s for 30 mins by spectrophotometric analysis. Further details: species or system Bos taurus.
Series [6] concerns MCF7. Put plainly: Induction of mitotic catastrophe in human MCF7 cells at 1 uM after 16 hrs by immunofluorescence analysis. The series is classed as functional, cell-based. An outline of the steps: (§1)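 MCF-7 cells seeded at 1 × 10⁵ per well on chamber slides and treated 16 h; vehicle was 1% ethanol v/v. Fixed in methanol at −20 °C for 30 min and blocked in 5% BSA/PBST. Stained with anti-α-tubulin DM1A (1:20) and then FITC anti-mouse (1:100), each 1 h at room temperature, with DAPI counterstain. Imaged by confocal microscopy; three separate experiments.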

The test system of series [7] is MCF7. Description: Induction of cell cycle arrest in human MCF7 cells assessed as accumulation of cells in sub-G1 phase at 1 uM after 48 hrs by propidium iodide staining based flow cytometry. The series is classed as functional. A digest of the protocol:
(§2)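 MCF-7 cells seeded at 1 × 10⁵ cells/cm³ and treated after 24 h for 48 h; vehicle was 1% ethanol v/v. Cells were fixed in 70% ethanol:PBS overnight at −20 °C, then stained with RNase 0.5 mg/mL and propidium iodide 0.15 mg/mL for 30 min at 37 °C. Analysed by flow cytometry, at least 10,000 gated cells, sub-diploid counted as sub-G1. Mean ± SEM of at least three experiments; one-way ANOVA with Bonferroni test.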
In general terms: In flow cytometry, cells or beads pass a laser one at a time.

Series [8] concerns MCF7. Description: Induction of cell cycle arrest in human MCF7 cells assessed as accumulation of cells in G2/M phase at 1 uM after 48 hrs by propidium iodide staining based flow cytometry. The series is classed as functional. An outline of the steps:
as §2

Series [9] relates to MCF7. Description: Induction of microtubule depolymerization in human MCF7 cells assessed as complete loss of microtubule formation at 1 uM after 16 hrs by immunofluorescence analysis. The series is classed as cell-based. An outline of the steps:
as §1

The species named for series [10] is Bos taurus. Description: Inhibition of bovine brain tubulin polymerization measured every 30s for 60 mins by spectrophotometric analysis.
Series [11] deals with MCF7. Put plainly: Induction of cell cycle arrest in human MCF7 cells assessed as accumulation of cells in G2/M phase at 100 nM after 48 hrs by propidium iodide staining based flow cytometry. The series is classed as functional. An outline of the steps: as §2
For series [12], the system named is MCF7. Put plainly: Induction of microtubule depolymerization in human MCF7 cells assessed as complete loss of microtubule formation at 100 nM after 16 hrs by immunofluorescence analysis. The series is classed as cell-based. A digest of the protocol:
as §1

Series [13] relates to MCF7. Put plainly: Induction of cell cycle arrest in human MCF7 cells assessed as accumulation of cells in sub-G1 phase at 100 nM after 48 hrs by propidium iodide staining based flow cytometry. The series is classed as functional. An outline of the steps: as §2
Series [14] deals with MCF7. Description: Induction of mitotic catastrophe in human MCF7 cells at 100 nM after 16 hrs by immunofluorescence analysis. The series is classed as functional, cell-based. An outline of the steps:
as §1

Series [15] is filed under the species Bos taurus. Put plainly: Inhibition of bovine brain tubulin polymerization at 10 uM measured every 30s for 60 mins by spectrophotometric analysis.
The next series concerns Colon 26. Put plainly: Antiproliferative activity against mouse Colon 26 cells assessed as inhibition of cell growth. The series is classed as functional, cell-based.
Series [16] in a line: Solubility in human plasma at pH 7.2 to 7.5. The series is classed as ADME, cell-free.

SMILES strings stand for the structures. In brackets after ≈: the same amount, converted by molar mass. Activity calls are given as the source filed them. The rule behind the calls is not given here. A value given as a limit tells only on which side of the number the result lay.

One may read the IC50 as the concentration needed to halve the response being measured. The solubility is the concentration that dissolves in the medium under given conditions. The low end stands for little dissolved substance, the high end for much dissolved substance. As for `COc1ccc([C@H]2[C@H](c3ccc(NC(=O)[C@@H](N)C(C)C)cc3)C(=O)N2c2cc(OC)c(OC)c(OC)c2)cc1`, the IC50 with MCF7 [1] came out at 50 nM. This compound yielded a solubility at 24 h in [2] of 4 µg/mL (≈ 7.5 µM).

On to `COc1ccc([C@H]2[C@H](c3ccc(NC(=O)[C@@H](N)CO)cc3)C(=O)N2c2cc(OC)c(OC)c(OC)c2)cc1`, for which, in the series on MCF7 [1], the IC50 worked out at 860 nM.

For orientation: half-life means how long it takes for the measured level to halve. High values mean slow loss, low ones fast loss. `COc1ccc([C@H]2[C@H](c3ccc(O)cc3)C(=O)N2c2cc(OC)c(OC)c(OC)c2)cc1O` came in with a half-life in series [3] of more than 1440 min.

Turning to `COc1ccc(/C=C\c2cc(OC)c(OC)c(OC)c2)cc1N`, the solubility in series [4] was 3300 µg/mL (≈ 10500 µM).

Take `COc1ccc([C@H]2[C@H](c3ccccc3)C(=O)N2c2cc(OC)c(OC)c(OC)c2)cc1N`: the half-life in [3] was more than 1440 min.

`CC[C@H](C)[C@H](N)C(=O)Nc1cc([C@H]2[C@H](c3ccccc3)C(=O)N2c2cc(OC)c(OC)c(OC)c2)ccc1OC`: the IC50 with MCF7 [1] was 1100 nM. The same compound displayed a solubility at 24 h in [2] of 110 µg/mL (≈ 201 µM).

In the case of `COc1ccc([C@H]2[C@H](c3ccccc3)C(=O)N2c2cc(OC)c(OC)c(OC)c2)cc1NC(=O)[C@H](C)N`, the half-inhibitory concentration (IC50) in the series on MCF7 [1] was found to be 760 nM. The compound further came in with a solubility at 24 h in series [2] of 370 µg/mL (≈ 732 µM).

As for `COc1ccc([C@H]2[C@H](c3ccccc3)C(=O)N2c2cc(OC)c(OC)c(OC)c2)cc1NC(=O)[C@@H](N)CCCCN`, in the series on MCF7 [1], the 50% inhibitory concentration (IC50) was determined as 9800 nM.

Turning to `COc1ccc([C@H]2[C@H](c3ccc(NC(=O)[C@H](C)N)cc3)C(=O)N2c2cc(OC)c(OC)c(OC)c2)cc1`, the IC50 in the series with MCF7 [1] amounted to 35 nM.

Take `COc1ccc([C@H]2[C@H](c3ccccc3)C(=O)N2c2cc(OC)c(OC)c(OC)c2)cc1NC(=O)[C@@H](N)C(C)C`: the IC50 in series [5] turned out to be 5.2 µM; in the series with MCF7 [1], 460 nM. In series [2], this compound registered a solubility at 24 h of 110 µg/mL (≈ 206 µM). This compound also yielded a half-life in series [3] of more than 1440 min. In addition, the outcome in the series with MCF7 [6], with MCF7 [7], in the series on MCF7 [8] and in the series with MCF7 [9] was Active. In addition, the inhibition entry in the series filed under Bos taurus [10] is “Dose-dependent effect”.

For `COc1ccc([C@H]2[C@H](c3ccccc3)C(=O)N2c2cc(OC)c(OC)c(OC)c2)cc1NC(=O)[C@@H](N)CO`, the IC50 in the series with MCF7 [1] amounted to 780 nM. For the same compound, in series [2], the concentration in solution (solubility at 24 h) came to 200 µg/mL (≈ 383 µM).

For `COc1ccc([C@H]2[C@H](c3ccc(NC(=O)[C@@H](N)CCCCN)cc3)C(=O)N2c2cc(OC)c(OC)c(OC)c2)cc1`, the half-maximal inhibitory concentration (IC50) in the series on MCF7 [1] was found to be 690 nM.

In the case of `COc1ccc([C@H]2[C@H](c3ccc(NC(=O)CN)cc3)C(=O)N2c2cc(OC)c(OC)c(OC)c2)cc1`, the concentration for half-maximal inhibition (IC50) in the series with MCF7 [1] is 91 nM. For the same compound, in [2], the concentration in solution (solubility at 24 h) was 60 µg/mL (≈ 122 µM). In series [3], this compound came in with a half-life of more than 1440 min.

In the case of `COc1ccc([C@H]2[C@H](c3ccccc3)C(=O)N2c2cc(OC)c(OC)c(OC)c2)cc1NC(=O)[C@@H](N)Cc1ccc(O)cc1`, in the series with MCF7 [1], the concentration for half-maximal inhibition (IC50) is 740 nM.

With `COc1ccc([C@H]2[C@H](c3ccc(NC(=O)[C@@H](N)Cc4ccccc4)cc3)C(=O)N2c2cc(OC)c(OC)c(OC)c2)cc1`, the result with MCF7 [11], with MCF7 [12], in the series with MCF7 [13] and in the series with MCF7 [14] was Active. Also, the figures for the IC50 (in series [5]; in the series with MCF7 [1]) were 2.4 µM and 27 nM, respectively. The same compound gave a solubility at 24 h in series [2] of 140 µg/mL (≈ 241 µM). The inhibition result in the series listed under Bos taurus [10] is “Dose-dependent effect”.

`COc1ccc([C@H]2[C@H](c3ccc(O)cc3)C(=O)N2c2cc(OC)c(OC)c(OC)c2)cc1OP(=O)(O)O`: the inhibition result in the series listed under Bos taurus [15] is “inactive”. The outcome with MCF7 [11], in the series with MCF7 [12], with MCF7 [13] and in the series with MCF7 [14] was Active. The IC50 with MCF7 [1] turned out to be 22 nM. This compound also had a solubility at 24 h in series [2] of 140 µg/mL (≈ 263 µM). The same compound had a half-life in [3] of more than 1440 min.

As to `COc1ccc(/C=C\c2cc(OC)c(OC)c(OC)c2)cc1NC(=O)[C@@H](N)CO` [OMBRABULIN], the concentration for half-maximal inhibition (IC50) in the series with Colon 26 came to 27.2 nM. For the same compound, the solubility amounted to 110 µg/mL (≈ 273 µM) in series [16] and 3300 µg/mL (≈ 8200 µM) in [4].

`COc1ccc([C@H]2[C@H](c3ccc(N)cc3)C(=O)N2c2cc(OC)c(OC)c(OC)c2)cc1` displayed a half-life in series [3] of more than 1440 min.

`COc1ccc([C@H]2[C@H](c3cccs3)C(=O)N2c2cc(OC)c(OC)c(OC)c2)cc1OP(=O)(O)O`: the result with MCF7 [11], with MCF7 [12], in the series with MCF7 [13] and with MCF7 [14] was Active. Besides, the half-inhibitory concentration (IC50) with MCF7 [1] was determined as 20 nM. The same compound displayed a solubility at 24 h in series [2] of 450 µg/mL (≈ 863 µM).

For the compound `COc1ccc([C@H]2[C@H](c3ccccc3)C(=O)N2c2cc(OC)c(OC)c(OC)c2)cc1NC(=O)CN`, the concentration for half-maximal inhibition (IC50) in the series on MCF7 [1] turned out to be 1100 nM.

Regarding `COc1ccc([C@H]2[C@H](c3ccccc3)C(=O)N2c2cc(OC)c(OC)c(OC)c2)cc1NC(=O)[C@@H](N)Cc1ccccc1`, the IC50 in the series with MCF7 [1] is 1130 nM.

On to `COc1ccc([C@H]2[C@H](c3ccccc3)C(=O)N2c2cc(OC)c(OC)c(OC)c2)cc1OP(=O)(O)O`, for which, in the series filed under Bos taurus [15], the inhibition entry is “inactive”. Besides, the outcome with MCF7 [11] and in the series with MCF7 [13] was Active. In the series with MCF7 [1], the half-inhibitory concentration (IC50) stood at 71 nM. This compound also yielded a solubility at 24 h in series [2] of 300 µg/mL (≈ 582 µM).

The values are drawn from ChEMBL document CHEMBL2331188, “Synthesis and biochemical activities of antiproliferative amino acid and phosphate derivatives of microtubule-disrupting β-lactam combretastatins” (Eur J Med Chem, 2013).
